Results on 18 compounds are retold here after ChEMBL document CHEMBL1154711, “Original quinazoline derivatives displaying antiplasmodial properties” (Eur J Med Chem, 2010).

The subject of one assay is Leishmania donovani. As to the kind of experiment: Antileishmanial activity against GFP-transfected Leishmania donovani HOM/IN/01/2001 promastigotes after 72 hrs. The note with it: HOM/IN/01/2001, 72 h. The assay is classed as functional, organism-based. The gist of the method: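 GFP-expressing promastigotes at 10⁵ parasites/mL in medium with 10% FCS and G418, exposed in duplicate to a concentration range of compounds in DMSO (final <0.5% v/v) for 72 h at 27 °C. DMSO and amphotericin B controls were included. Growth was read by flow cytometry (488 nm argon laser, green FL1 fluorescence). The IC50 is the 50% growth decrease, from three independent experiments.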

The next assay has as its system Plasmodium falciparum. As to the kind of experiment: Antiplasmodial activity against chloroquine-resistant Plasmodium falciparum W2 infected in human erythrocyte after 48 hrs by flow cytometry. The assay is classed as functional, organism-based. The method, boiled down:
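W2 strain (chloroquine-, pyrimethamine- and proguanil-resistant) kept in RPMI 1640 with 25 mM HEPES, 25 mM NaHCO3 and 10% A+ human serum. Cultures held at 37 °C under 10% O2, 6% CO2, 84% N2. Assay wells at 2% haematocrit; compounds added in DMSO or water. Incubated 48 h with no medium change. Infected erythrocytes counted by hydroethidine flow cytometry. IC50 taken from three independent experiments.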
A general note: In flow cytometry, cells or beads pass a laser one at a time.

Assay [1] can be described thus: Selectivity index, ratio of IC50 for human K562 cells to IC50 for chloroquine-resistant Plasmodium falciparum W2.
The test system of another assay is Toxoplasma gondii. As to the kind of experiment: Antitoxoplasmic activity against Toxoplasma gondii PRU-betaGal tachyzoite after 96 hrs by colorimetric microtiter assay. Type of assay: functional, organism-based. The gist of the method: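 Confluent HFF monolayers (10⁴ cells seeded per well) in phenol red-free RPMI 1640 with 10% FCS and glutamine/penicillin–streptomycin were infected with 2×10³ tachyzoites per well for 3 h at 37 °C, 6% CO2. Compounds in DMSO (<0.5% v/v) were added in triplicate for 96 h. CPRG was then added for 24 h and β-galactosidase read at 570/630 nm, blanked on uninfected wells. IC50 from three independent experiments.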

For a further assay, the system named is K562. As to the kind of experiment: Cytotoxicity against human K562 cells after 72 hrs by flow cytometry. Type of assay: functional, cell-based. The method, boiled down: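 Cells were treated with a concentration range for 72 h at 37 °C, 6% CO2, with solvent and doxorubicin controls, and wells were checked for precipitate. Cells were stained with propidium iodide and live cells counted by flow cytometry. IC50 is the concentration giving a 50% decrease in proliferation versus control, from nonlinear regression of dose–response curves, mean of three independent experiments.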

The next assay deals with HepG2. As to the kind of experiment: Cytotoxicity against human HepG2 cells after 72 hrs by MTT assay. Type of assay: cell-based. The gist of the method: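 Cells in RPMI with 10% FBS, glutamine and penicillin/streptomycin were grown 24 h at 37 °C, 6% CO2, then exposed to a concentration range for 72 h. Wells were checked microscopically for precipitate. MTT (5 mg/mL in PBS) was added in serum-free medium for 2 h, formazan dissolved in DMSO, and absorbance read at 570 nm (630 nm reference). Viability is % of untreated control; the 50% cytotoxic concentration comes from the dose–response curve, mean of three experiments.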

The nature of assay [2]: Selectivity index, ratio of IC50 for human HepG2 cells to IC50 for chloroquine-resistant Plasmodium falciparum W2.
The mark [3] stands for this setting: Plasmodium falciparum, W2, 48 h, read-out: IC50.
Where [4] appears, read: Homo sapiens, K562, 72 h, read-out: IC50.
Where [5] appears, read: Homo sapiens, HepG2, 72 h, read-out: IC50.

The structures appear in SMILES notation.

Regarding `Cc1ccc(S(=O)(=O)Cc2nc(Nc3cccc(Cl)c3)c3cc([N+](=O)[O-])ccc3n2)cc1`, the IC50 (usually the concentration at which inhibition is half-maximal) in the assay on Leishmania donovani was 11 µM; in the assay with Plasmodium falciparum (setting [3]), 1.3 µM; in the assay with Toxoplasma gondii it was more than 25 µM; in the assay with K562 (setting [4]) it was more than 125 µM; in the assay on HepG2 (setting [5]), more than 100 µM. The “Ratio IC50” value is reported as more than 96 in assay [1] and more than 77 in assay [2].

Take `Cc1ccc(S(=O)(=O)Cc2nc(Nc3ccc(F)cc3)c3ccccc3n2)cc1`: the concentration for half-maximal inhibition (IC50) with Plasmodium falciparum (setting [3]) is 20 µM; in the assay on K562 (setting [4]), more than 20 µM; with HepG2 (setting [5]) it was more than 15 µM. Moreover, the figures for the “Ratio IC50” value in assay [1] and in assay [2] were more than 1 and more than 0.75, respectively.

The compound `C[C@@H]1[C@H](O)[C@@H](C)/C=C/C=C/C=C/C=C/C=C/C=C/C=C/[C@H](O[C@@H]2O[C@H](C)[C@@H](O)[C@H](N)[C@@H]2O)C[C@@H]2O[C@](O)(C[C@@H](O)C[C@@H](O)[C@H](O)CC[C@@H](O)C[C@@H](O)CC(=O)O[C@H]1C)C[C@H](O)[C@H]2C(=O)O` [AMPHOTERICIN B] showed an IC50 in the assay on Leishmania donovani of 0.06 µM.

As to `CC(C)=Cc1nc(Nc2cccc(C(F)(F)F)c2)c2cc([N+](=O)[O-])ccc2n1`, the IC50 in the assay on Plasmodium falciparum (setting [3]) is 3.2 µM; in the assay on K562 (setting [4]), more than 125 µM; with HepG2 (setting [5]), more than 100 µM. The “Ratio IC50” value in assay [1] was more than 39; in assay [2], 31.3.

For the compound `COc1cccc2c1C(=O)c1c(O)c3c(c(O)c1C2=O)C[C@@](O)(C(=O)CO)C[C@@H]3O[C@H]1C[C@H](N)[C@H](O)[C@H](C)O1` [DOXORUBICIN], the IC50 in the assay on HepG2 (setting [5]) came out at 0.2 µM.

As for `Cc1ccc(S(=O)(=O)Cc2nc(Nc3cccc(C(F)(F)F)c3)c3ccccc3n2)cc1`, the IC50 with Plasmodium falciparum (setting [3]) is 15 µM; with K562 (setting [4]), more than 25 µM; with HepG2 (setting [5]) it was more than 25 µM. The “Ratio IC50” value in assay [1] and in assay [2] was more than 1.7 each time.

With `CC(C)=Cc1nc(Nc2cccc(Br)c2)c2cc([N+](=O)[O-])ccc2n1`, the concentration for half-maximal inhibition (IC50) was 7.5 µM with Plasmodium falciparum (setting [3]), more than 62 µM in the assay with K562 (setting [4]) and more than 15 µM with HepG2 (setting [5]). Further, the “Ratio IC50” value in assay [1] is given as more than 8; in assay [2], more than 2.

As for `Cc1ccc(S(=O)(=O)Cc2nc(Nc3cccc(Br)c3)c3ccccc3n2)cc1`, the half-maximal inhibitory concentration (IC50) with Plasmodium falciparum (setting [3]) was 13 µM; with K562 (setting [4]), more than 15 µM; with HepG2 (setting [5]) it was more than 15 µM. Also, the “Ratio IC50” value in assay [1] and in assay [2] was more than 1.2 throughout.

For `Cc1ccc(S(=O)(=O)Cc2nc(Nc3ccc(F)cc3)c3cc([N+](=O)[O-])ccc3n2)cc1`, the half-inhibitory concentration (IC50) in the assay with Leishmania donovani is more than 25 µM; in the assay with Plasmodium falciparum (setting [3]), 2.2 µM; with Toxoplasma gondii it was more than 25 µM; in the assay on K562 (setting [4]), more than 125 µM; in the assay on HepG2 (setting [5]) it was more than 50 µM. In addition, the “Ratio IC50” value in assay [1] is reported as more than 57; in assay [2] it was more than 23.

With `Cc1ccc(S(=O)(=O)Cc2nc(Nc3cccc(Br)c3)c3cc([N+](=O)[O-])ccc3n2)cc1`, the IC50 entry with Plasmodium falciparum, in the assay on K562 (k562) and with HepG2 (hepg2) was “ND(Insoluble)” throughout.

For `Cc1ccc(S(=O)(=O)Cc2nc(Nc3cccc(C(F)(F)F)c3)c3cc([N+](=O)[O-])ccc3n2)cc1`, the half-inhibitory concentration (IC50) was 24 µM with Leishmania donovani; 0.95 µM with Plasmodium falciparum (setting [3]); more than 25 µM with Toxoplasma gondii; more than 125 µM in the assay on K562 (setting [4]); more than 100 µM with HepG2 (setting [5]). In addition, the results for the “Ratio IC50” value in assay [1] and in assay [2] were more than 131 and more than 105, respectively.

For the compound `CC(C)=Cc1nc(Nc2ccc(F)cc2)c2cc([N+](=O)[O-])ccc2n1`, the IC50 with Plasmodium falciparum (setting [3]) is 5.6 µM; in the assay with K562 (setting [4]), more than 62 µM; in the assay with HepG2 (setting [5]), 27 µM. For the same compound, the “Ratio IC50” value in assay [1] is more than 11; in assay [2], 4.8.

Take `CCc1nc(N)nc(N)c1-c1ccc(Cl)cc1` [PYRIMETHAMINE]: the concentration for half-maximal inhibition (IC50) in the assay on Toxoplasma gondii worked out at 1.5 µM.

Take `C[C@H]1c2cccc(O)c2C(=O)C2=C(O)[C@]3(O)C(=O)C(C(N)=O)=C(O)[C@@H](N(C)C)[C@@H]3[C@@H](O)[C@@H]21.O` [DOXYCYCLINE]: the figures for the “Ratio IC50” value in assay [1] and in assay [2] were 2.3 and 3.1, respectively.

Regarding `Cc1ccc(S(=O)(=O)Cc2nc(Nc3ccccc3Cl)c3ccccc3n2)cc1`, the IC50 in the assay with Plasmodium falciparum (setting [3]) was 14 µM; with K562 (setting [4]), 24 µM; in the assay on HepG2 (setting [5]) it was more than 50 µM. The entries for the “Ratio IC50” value in assay [1] and in assay [2] were 1.7 and more than 3.6, respectively.

In the case of `Cc1ccc(S(=O)(=O)Cc2nc(Nc3ccccc3)c3ccccc3n2)cc1`, the IC50 result in the assay on Plasmodium falciparum, in the assay with K562 (k562) and in the assay with HepG2 (hepg2) was “ND(Insoluble)” in each case.

For the compound `Cc1ccc(S(=O)(=O)Cc2nc(Nc3ccccc3)c3cc([N+](=O)[O-])ccc3n2)cc1`, the half-maximal inhibitory concentration (IC50) in the assay with Plasmodium falciparum (setting [3]) was 5 µM; in the assay with K562 (setting [4]) it was more than 125 µM; with HepG2 (setting [5]), more than 25 µM. The “Ratio IC50” value is given as more than 25 in assay [1] and more than 5 in assay [2].

`CC(C)=Cc1nc(Nc2ccccc2)c2cc([N+](=O)[O-])ccc2n1`: the results for the half-maximal inhibitory concentration (IC50) in the assay with Plasmodium falciparum (setting [3]), with K562 (setting [4]) and in the assay on HepG2 (setting [5]) were 17 µM, more than 125 µM and 50 µM, respectively. The “Ratio IC50” value in assay [1] is more than 7; in assay [2], 2.9.
